Measurements published in ChEMBL document CHEMBL5053495, “A Versatile Sub-Nanomolar Fluorescent Ligand Enables NanoBRET Binding Studies and Single-Molecule Microscopy at the Histamine H3 Receptor” (J Med Chem, 2021).

Assays:
Homo sapiens [1] = species: Homo sapiens; test: Selectivity ratio of Ki for human H1 receptor to Ki for human H3 receptor
Homo sapiens [2] = species: Homo sapiens; test: Selectivity ratio of Ki for human H2 receptor to Ki for human H3 receptor
Histamine H3 receptor [3] = biological target: T1, Histamine H3 receptor (Homo sapiens, UniProt Q9Y5N1); test: Binding affinity to human H3 receptor assessed as labeling efficiency by measuring dual color acquisition at 3 nM by microscopy based TIRF assay
Homo sapiens [4] = species: Homo sapiens; test: Selectivity ratio of Ki for human H4 receptor to Ki for human H3 receptor
Histamine H3 receptor [5] = biological target: T1, Histamine H3 receptor; test: Binding affinity in Nluc-hH3R assessed as association rate constant by NanoBRET binding assay
Histamine H3 receptor [6] = biological target: T1, Histamine H3 receptor; test: Binding affinity in Nluc-hH3R assessed as association time constant receptor saturated after 15 mins by NanoBRET binding assay
Histamine H3 receptor [7] = biological target: T1, Histamine H3 receptor; test: Binding affinity in human H3R as assessed as dissociation time constant using confocal microscopy relative to control
Histamine H4 receptor = Histamine H4 receptor (Homo sapiens, UniProt Q9H3N8); test: Displacement of [3H]histamine from human H4R receptor expressed in HEK293 cells by radioligand competition binding assay; format: cell-based
Histamine H3 receptor [8] = biological target: T1, Histamine H3 receptor; test: Binding affinity in human H3 receptor expressed in HEK293 cells by confocal microscopy; format: cell-based
Histamine H3 receptor [9] = biological target: T1, Histamine H3 receptor; test: Binding affinity in Nluc-hH3R assessed in HEK293 cells by NanoBRET binding assay; format: cell-based
Method in brief: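 Saturation NanoBRET binding of the fluorescent ligand at live HEK293 cells stably expressing NLuc-hH3R; acceptor/donor BRET ratio; pKd from saturation isotherm; three independent experiments, each in duplicate.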

Histamine H3 receptor [10] = biological target: T1, Histamine H3 receptor; test: Displacement of [3H]UR-P1294 from human H3R receptor expressed in HEK293 cells by radioligand competition binding assay; format: cell-based
Histamine H3 receptor [11] = biological target: T1, Histamine H3 receptor; test: Binding affinity in human H3R assessed as association rate constant using confocal microscopy
Histamine H1 receptor = Histamine H1 receptor (Homo sapiens, UniProt P35367); test: Displacement of [3H]mepyramine from human H1R receptor expressed in HEK293 cells by radioligand competition binding assay; format: cell-based
Histamine H3 receptor [12] = biological target: T1, Histamine H3 receptor; test: Binding affinity in human H3R assessed as association time constant by confocal microscopy
Histamine H3 receptor [13] = biological target: T1, Histamine H3 receptor; test: Binding affinity in Nluc-hH3R assessed as dissociation time constant by NanoBRET binding assay
Histamine H3 receptor [14] = biological target: T1, Histamine H3 receptor; test: Inhibition of human H3R expressed in HEK293-A cells assessed as inhibition of imetit-induced Gi2 activation by BRET assay; format: cell-based
Histamine H2 receptor = Histamine H2 receptor (Homo sapiens, UniProt P25021); test: Displacement of [3H]UR-DE25 from human H2R receptor expressed in HEK293 cells by radioligand competition binding assay; format: cell-based
Histamine H3 receptor [15] = biological target: T1, Histamine H3 receptor; test: Binding affinity to human H3R expressed in HEK293 cells by flow cytometric analysis; format: cell-based
Histamine H3 receptor [16] = biological target: T1, Histamine H3 receptor; test: Binding affinity in Nluc-hH3R assessed in HEK293T cells by NanoBRET binding assay; format: cell-based

T1 sequence (Q9Y5N1 whole entry): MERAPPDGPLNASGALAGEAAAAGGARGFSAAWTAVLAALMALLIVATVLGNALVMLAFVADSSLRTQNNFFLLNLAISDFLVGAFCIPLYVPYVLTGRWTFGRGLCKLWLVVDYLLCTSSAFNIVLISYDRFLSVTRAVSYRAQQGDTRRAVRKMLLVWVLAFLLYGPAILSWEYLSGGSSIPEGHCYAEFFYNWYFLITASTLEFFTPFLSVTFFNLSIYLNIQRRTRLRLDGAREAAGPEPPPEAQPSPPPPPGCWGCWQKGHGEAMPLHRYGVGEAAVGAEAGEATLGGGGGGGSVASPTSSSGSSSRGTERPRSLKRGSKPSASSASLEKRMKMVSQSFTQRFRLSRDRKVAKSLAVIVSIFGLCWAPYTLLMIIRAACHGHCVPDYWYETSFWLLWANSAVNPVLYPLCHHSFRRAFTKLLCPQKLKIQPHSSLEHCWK
Chain of Histamine H4 receptor (Q9H3N8 whole entry): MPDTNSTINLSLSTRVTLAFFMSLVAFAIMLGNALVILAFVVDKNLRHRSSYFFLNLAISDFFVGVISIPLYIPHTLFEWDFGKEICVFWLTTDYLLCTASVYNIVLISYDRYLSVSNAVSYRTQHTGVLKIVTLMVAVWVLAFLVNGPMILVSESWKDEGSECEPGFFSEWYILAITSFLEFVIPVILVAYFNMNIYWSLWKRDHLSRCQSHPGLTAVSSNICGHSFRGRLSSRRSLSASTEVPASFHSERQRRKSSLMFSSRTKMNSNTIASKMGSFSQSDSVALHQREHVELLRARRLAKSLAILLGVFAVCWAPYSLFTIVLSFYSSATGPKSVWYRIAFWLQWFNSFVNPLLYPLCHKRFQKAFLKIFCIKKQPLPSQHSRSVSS
Chain of Histamine H2 receptor (P25021 whole entry): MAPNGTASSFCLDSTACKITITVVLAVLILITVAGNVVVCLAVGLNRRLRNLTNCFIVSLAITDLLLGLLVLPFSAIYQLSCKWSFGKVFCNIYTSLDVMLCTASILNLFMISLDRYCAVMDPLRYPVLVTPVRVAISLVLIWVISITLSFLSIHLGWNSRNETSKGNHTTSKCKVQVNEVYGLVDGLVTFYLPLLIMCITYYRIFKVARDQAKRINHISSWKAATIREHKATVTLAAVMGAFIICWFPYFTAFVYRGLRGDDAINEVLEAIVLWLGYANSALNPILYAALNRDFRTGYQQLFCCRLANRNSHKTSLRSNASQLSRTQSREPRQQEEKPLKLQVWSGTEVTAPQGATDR
Chain of Histamine H1 receptor (P35367 whole entry): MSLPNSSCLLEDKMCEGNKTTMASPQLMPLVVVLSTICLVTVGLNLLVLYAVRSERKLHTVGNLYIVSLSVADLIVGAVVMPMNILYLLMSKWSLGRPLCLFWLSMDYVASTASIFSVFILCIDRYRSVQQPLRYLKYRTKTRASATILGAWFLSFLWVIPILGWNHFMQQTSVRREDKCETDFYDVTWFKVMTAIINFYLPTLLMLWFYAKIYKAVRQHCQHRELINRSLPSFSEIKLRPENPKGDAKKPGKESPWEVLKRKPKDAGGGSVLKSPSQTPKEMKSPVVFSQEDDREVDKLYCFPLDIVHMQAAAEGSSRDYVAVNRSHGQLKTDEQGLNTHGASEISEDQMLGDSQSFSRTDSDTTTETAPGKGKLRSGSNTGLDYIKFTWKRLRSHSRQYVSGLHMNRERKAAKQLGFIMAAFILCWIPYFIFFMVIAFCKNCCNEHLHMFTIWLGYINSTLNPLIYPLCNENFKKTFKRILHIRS

CN(C)c1ccc2c(-c3ccc(C(=O)NCCOCCOCCOCCNC(=O)C4CCN(Cc5ccc(OCCCN6CCCCC6)cc5)CC4)cc3C(=O)[O-])c3ccc(=[N+](C)C)cc-3oc2c1
Ratio Ki (Homo sapiens [1]): > 100000 | Ratio Ki (Homo sapiens [2]): > 100000 | Activity (Histamine H3 receptor [3]): 96.1% | Ratio Ki (Homo sapiens [4]): > 100000 | Activity (Histamine H3 receptor [5]): 0.71 min⁻¹ nM⁻¹ | TIME (Histamine H3 receptor [6]): 0.0328 h | TIME (Histamine H3 receptor [7]): 0.0583 h | Ki (Histamine H4 receptor): > 100000 nM | Activity (Histamine H3 receptor [8]): 2.13 min⁻¹ | Kd (Histamine H3 receptor [9]): 0.158 nM | Ki (Histamine H3 receptor [10]): 0.302 nM | Activity (Histamine H3 receptor [11]): 0.37 min⁻¹ nM⁻¹ | Ki (Histamine H1 receptor): > 100000 nM | TIME (Histamine H3 receptor [12]): 0.008 h | TIME (Histamine H3 receptor [13]): 0.107 h | pKb (Histamine H3 receptor [14]): 9.04 | Ki (Histamine H2 receptor): > 100000 nM | Kd (Histamine H3 receptor [15]): 0.195 nM

CCN1CCN(C(=O)c2ccc(-c3nc4ccccc4s3)s2)CC1
Ki (Histamine H3 receptor [16]): 19.5 nM | Ki (Histamine H3 receptor [9]): 19.5 nM

O=C(O)C1CCN(Cc2ccc(OCCCN3CCCCC3)cc2)CC1
Ki (Histamine H3 receptor [10]): 1.58 nM

CCOC(=O)C1CCN(Cc2ccc(OCCCN3CCCCC3)cc2)CC1
Ki (Histamine H3 receptor [10]): 0.275 nM

N=C(N)SCCc1cnc[nH]1 [IMETIT]
Ki (Histamine H3 receptor [16]): 5.01 nM | Ki (Histamine H3 receptor [9]): 12.6 nM

NCCOCCOCCOCCNC(=O)C1CCN(Cc2ccc(OCCCN3CCCCC3)cc2)CC1
Ki (Histamine H3 receptor [10]): 0.398 nM
